Results pooled from the literature.
Each line is one published result; the experiments were not run side by side. pIC50: −log10 of the molar value.
Target: Amine oxidase [flavin-containing] B (MAOB, Homo sapiens, UniProt P27338)
Effect on: enzyme activity
Action: inhibitor
One construct used (P27338 1-520): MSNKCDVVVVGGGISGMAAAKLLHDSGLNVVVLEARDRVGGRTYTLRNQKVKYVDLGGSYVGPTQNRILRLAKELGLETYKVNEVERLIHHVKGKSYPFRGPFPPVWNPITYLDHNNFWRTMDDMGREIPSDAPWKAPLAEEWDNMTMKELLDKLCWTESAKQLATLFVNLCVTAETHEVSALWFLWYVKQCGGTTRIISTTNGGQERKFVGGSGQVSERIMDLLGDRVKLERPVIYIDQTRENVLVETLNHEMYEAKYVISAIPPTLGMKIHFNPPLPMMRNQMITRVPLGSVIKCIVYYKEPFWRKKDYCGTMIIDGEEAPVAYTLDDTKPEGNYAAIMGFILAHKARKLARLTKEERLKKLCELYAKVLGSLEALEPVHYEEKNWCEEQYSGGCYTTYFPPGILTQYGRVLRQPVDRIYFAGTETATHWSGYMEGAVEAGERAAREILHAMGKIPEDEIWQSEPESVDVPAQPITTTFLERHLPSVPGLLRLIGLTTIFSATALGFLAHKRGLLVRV

| test | pIC50 | SMILES |
| --- | --- | --- |
|  | 4.92 | O=C1C[C@@H](c2cc(O)cc(O)c2)Oc2cc(O)ccc21 |
|  | 6.86 | O=C(Nc1ccc(Br)cc1)c1cc(Cl)ccc1O |
|  | 4.63 | O=c1cc(-c2ccc(O)cc2)oc2cc(O)c([C@@H]3O[C@H](CO)[C@@H](O)[C@H](O)[C@H]3O)c(O)c12 |
| fluorescence | < 4.52 | c1ccc2[nH]c(-c3nc4ccccc4[nH]3)nc2c1 |
|  | 4.52 | O=C(c1ccc(O)cc1O)[C@H](O)[C@@H](O)c1ccc(O)cc1 |
|  | 4.70 | CCn1c(-c2nc3ccc(C(=O)N4CCCC(N)C4)cc3n2C)cc2ccccc21 (stereo not shown) |
|  | 4.36 | O=c1cc(-c2ccc(O)cc2)oc2c([C@@H]3O[C@H](CO)[C@@H](O)[C@H](O)[C@H]3O)c(O)c([C@@H]3O[C@H](CO)[C@@H](O)[C@H](O)[C@H]3O)c(O)c12 |
| fluorescence | 7.21 | Cn1c(=O)c2ccc(C(=O)Nc3ccccc3F)nc2n(C)c1=O |
| fluorescence | 6.14 | COc1ccc(/C=C/C(=O)N2CCc3ccccc3C2)cc1OC |
| fluorescence | 5.06 | Cn1c(=O)[nH]c(=O)n2c(CC(=O)Nc3cccc4ccccc34)cnc12 |
| fluorescence | 5.96 | COc1ccc(/C=C/C(=O)N2CCC(Cc3ccccc3)CC2)cc1OC |
| fluorescence | 6.40 | c1ccc(Nc2nccc(-c3cccnc3)n2)cc1 |
| fluorescence | 6.49 | C#CCOc1ccc(/C=C/C(=O)N2CCC(Cc3ccccc3)CC2)cc1OC |
| fluorescence | < 5.00 | Nc1nn(-c2ccccc2)nc1C(=O)O |
| fluorescence | 6.25 | COc1cc(/C=C/C(=O)N2CCC(Cc3ccccc3)CC2)ccc1OC1CCCCC1 |
|  | < 6.00 | COC(=O)c1ccc(C(=O)OC)c(NC(=O)c2cc(Cl)ccc2O)c1 |
